≈ marks a conversion by molar mass, not a printed value. Calls of active or inactive are those of the source. The calls are words filed in the database; no cut-off is given here.
Columns and labels:
[1] = Terminal half-life in NMRI mouse at 120 mg/kg, sc by LC-MS/MS analysis; format: ADME, organism-based; conditions: in vivo, read-out: beta t1/2 (converted)
Method in brief: (§1)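 Mice dosed iv at 10 mg/kg or sc at 120 mg/kg. AUC normalized to dose (μg·h/(mL·dose)). Unbound AUC derived using fraction unbound. Clearance, Vdss and terminal half-life also derived.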

[2] = Clearance in dog at 1 mg/kg, iv by LC-MS/MS analysis; format: ADME, organism-based, Canis lupus familiaris; conditions: in vivo
Method in brief: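 Dogs given 1 mg/kg iv. Clearance (mL/min/kg) and half-life (h) derived from plasma profiles.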

[3] = Inhibition of wild-type Pseudomonas aeruginosa DNA topoisomerase-4 mediated supercoiled pBR322 DNA relaxation by ethidium bromide based agarose gel electrophoresis
Escherichia coli [4] = test: Antibacterial activity against Escherichia coli ATCC 25922 by CLSI broth microdilution method; format: functional
Escherichia coli [5] = test: Antibacterial activity against wild-type Escherichia coli ATCC 25922 by CLSI broth microdilution method; format: functional
Escherichia coli [6] = test: Antibacterial activity against Escherichia coli ATCC 25922 infected in cyclophosphamide-induced neutropenic NMRI mouse model assessed as log reduction in colony forming units in thighs at 360 mg/kg, sc treated 2 hrs post infection measured 5.5 hrs post dose; format: functional
Method in brief: (§2)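 Neutropenic murine thigh infection with an E. coli strain, compound given subcutaneously. Thigh CFU counted 7.5 h post-infection (5.5 h post-treatment). Net change expressed relative to CFU at treatment start.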

Mus musculus [7] = test: Dose normalized unbound AUC in NMRI mouse at 120 mg/kg, sc by LC-MS/MS analysis; format: ADME, organism-based; conditions: in vivo; method in brief: as §1
Canis familiaris = test: Dose normalized AUC in dog at 1 mg/kg, iv by LC-MS/MS analysis; format: ADME, organism-based, Canis lupus familiaris; conditions: in vivo
[8] = Fraction unbound in NMRI mouse plasma at 120 mg/kg, sc by rapid equilibrium dialysis; format: ADME, organism-based; method in brief: as §1
[9] = Cardiotoxicity against human induced pluripotent stem cell-derived cardiomyocytes assessed as free drug concentration causing inhibition of spontaneous rhythm after 5 to 60 mins by Fluo-4 dye based fluorescence assay; format: toxicity; conditions: cardiac muscle cell
Method in brief: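 Spontaneous beating rhythm of human iPSC-derived cardiomyocytes monitored. Reported value is the lowest active concentration, free or total. Free/total conversion corrected for 20% serum in the test solution.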

[10] = Apparent clearance in NMRI mouse at 120 mg/kg, sc by LC-MS/MS analysis; format: ADME, organism-based; conditions: in vivo; method in brief: as §1
Citrobacter freundii = test: Antibacterial activity against Citrobacter freundii by CLSI broth microdilution method; format: functional
Acinetobacter baumannii = test: Antibacterial activity against multi-drug resistant Acinetobacter baumannii by CLSI broth microdilution method; format: functional
Rattus norvegicus = test: Unbound clearance in Wistar rat at 10 mg/kg, iv by LC-MS/MS analysis; format: ADME, organism-based; conditions: in vivo
Method in brief: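 Rats received a single intravenous dose of 10 or 1 mg/kg depending on the compound. Clearance, unbound clearance, Vdss, terminal half-life and dose-normalized AUC were derived from plasma exposure, with unbound fraction (fu) reported for this species.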

Enterococcus faecalis = test: Antibacterial activity against Enterococcus faecalis by CLSI broth microdilution method; format: functional
Escherichia coli [11] = test: Antibacterial activity against Escherichia coli ATCC 25922 infected in cyclophosphamide-induced neutropenic NMRI mouse model assessed as reduction in colony forming units in thighs at 120 mg/kg, sc treated 2 hrs post infection measured 5.5 hrs post dose; format: functional, organism-based; method in brief: as §2
Mus musculus [12] = test: Dose normalized AUC in NMRI mouse at 120 mg/kg, sc by LC-MS/MS analysis; format: ADME, organism-based; conditions: in vivo; method in brief: as §1
[13] = Fraction unbound in NMRI mouse at 10 mg/kg, iv by rapid equilibrium dialysis; format: ADME, organism-based; conditions: plasma; method in brief: as §1
Staphylococcus aureus = test: Antibacterial activity against methicillin-sensitive Staphylococcus aureus A-1178 infected in cyclophosphamide-induced neutropenic NMRI mouse model assessed as log reduction in colony forming units in thighs at 40 mg/kg, sc treated 2 hrs post infection measured 22 hrs post dose; format: functional
Method in brief: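 Neutropenic mouse thigh model infected with a methicillin-sensitive S. aureus strain, subcutaneous dosing. Thigh CFU measured 24 h post-infection (22 h post-treatment). Net log reduction given against CFU at treatment start.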

Escherichia coli [14] = test: Ratio of MIC for wild-type Escherichia coli MG1655 to MIC for Escherichia coli MG1655 harboring tolC deletion mutant; format: functional, K-12 substr. MG1655
Method in brief: (§3)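 Fold change in MIC for each MG1655 derivative (ΔacrAB, ΔrfaC, ΔtolC) relative to the MIC measured on wild-type E. coli MG1655, with both MICs in μg/mL.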

Escherichia coli [15] = test: Antibacterial activity against wild-type Escherichia coli MG1655 by CLSI broth microdilution method; format: functional; conditions: K-12 substr. MG1655
Method in brief: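 MIC (μg/mL) determined on wild-type E. coli MG1655, the parent of isogenic strains with truncated LPS or deleted TolC or AcrAB efflux.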

Escherichia coli [16] = test: Antibacterial activity against Escherichia coli MG1655 harboring AcrAB deletion mutant by CLSI broth microdilution method; format: functional; conditions: K-12 substr. MG1655
Method in brief: (§4)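 MIC (μg/mL) measured against engineered derivatives of E. coli MG1655. ΔrfaC has truncated LPS (raised permeability). ΔtolC lacks the outer-membrane TolC efflux component. ΔacrAB lacks the AcrAB efflux system of the cytoplasmic membrane.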

[17] = Ratio of AUC in NMRI mouse to MIC for methicillin-sensitive Staphylococcus aureus A-1178 infected in cyclophosphamide-induced neutropenic NMRI mouse model at 40 mg/kg/day
[18] = Solubility of the compound at pH 1 to 9; format: physicochemical; conditions: buffer
Escherichia coli [19] = test: Ratio of MIC for wild-type Escherichia coli MG1655 to MIC for Escherichia coli MG1655 harboring AcrAB deletion mutant; format: functional, K-12 substr. MG1655; method in brief: as §3
[20] = Terminal half-life in NMRI mouse at 10 mg/kg, iv by LC-MS/MS analysis; format: ADME, organism-based; conditions: in vivo, read-out: beta t1/2 (converted); method in brief: as §1
Escherichia coli [21] = test: Ratio of MIC for wild-type Escherichia coli MG1655 to MIC for Escherichia coli MG1655 harboring rfac deletion mutant; format: functional, K-12 substr. MG1655; method in brief: as §3
[22] = Volume of distribution at steady state in NMRI mouse at 10 mg/kg, iv by LC-MS/MS analysis; format: ADME, organism-based; conditions: in vivo, read-out: Vdss
Method in brief: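 Mice received a single dose of 10 mg/kg intravenously, or 120 mg/kg subcutaneously for one compound. Clearance, Vdss, half-life, unbound fraction and dose-normalized AUC were derived from plasma exposure.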

Escherichia coli [23] = test: Antibacterial activity against Escherichia coli MG1655 harboring tolC deletion mutant by CLSI broth microdilution method; format: functional; conditions: K-12 substr. MG1655; method in brief: as §4
Escherichia coli [24] = test: Antibacterial activity against Escherichia coli MG1655 harboring rfac deletion mutant by CLSI broth microdilution method; format: functional; conditions: K-12 substr. MG1655; method in brief: as §4
Mus musculus [25] = test: Dose normalized unbound AUC in NMRI mouse at 10 mg/kg, iv by LC-MS/MS analysis; format: ADME, organism-based; conditions: in vivo; method in brief: as §1

COc1ccc2ccc(=O)n(C[C@H](N)[C@@H]3CC[C@@H](NCc4ccc5c(n4)NC(=O)CO5)CO3)c2n1
half-life [1]: 5.2 h | clearance [2]: 45 mL/min/kg | IC50 [3]: 30 nM | MIC (Escherichia coli [4]): 0.25 µg/mL (≈ 0.52 µM) | MIC (Escherichia coli [5]): 0.25 µg/mL (≈ 0.52 µM) | Activity (Escherichia coli [6]): 2 log10CFU | fAUC/dose (Mus musculus [7]): 68.6 µg·h/mL | AUC/dose (Canis familiaris): 376 ng·h/mL | fraction unbound [8]: 0.369 | Drug uptake(free) [9]: 0.27 to 0.81 µM | CL/F [10]: 86 mL/min/kg | MIC (Citrobacter freundii): 1 µg/mL (≈ 2.08 µM) | MIC (Acinetobacter baumannii): 1 to 16 µg/mL (≈ 2.08 to 33.3 µM) | CL free (Rattus norvegicus): 144 mL/min/kg | MIC (Enterococcus faecalis): 1 µg/mL (≈ 2.08 µM) | Activity (Escherichia coli [11]): inactive | AUC/dose (Mus musculus [12]): 186 µg·h/mL

COc1ccc2ncc(F)c(C[C@H](N)[C@@H]3CC[C@@H](NCc4ccc5c(n4)NC(=O)CO5)CO3)c2n1
fraction unbound [13]: 0.15 | Activity (Staphylococcus aureus): >2.5 log10CFU | Ratio (Escherichia coli [14]): 8 | MIC (Escherichia coli [15]): 0.063 µg/mL (≈ 0.131 µM) | IC50 [3]: 30 nM | MIC (Escherichia coli [16]): 0.008 µg/mL (≈ 0.0166 µM) | RatioAUC/MIC [17]: 23.5 | solubility [18]: > 100 µg/mL | Ratio (Escherichia coli [19]): 8 | MIC (Escherichia coli [5]): 0.125 µg/mL (≈ 0.259 µM) | half-life [20]: 5.6 h | Ratio (Escherichia coli [21]): 2 | AUC/dose (Canis familiaris): 34000 ng·h/mL | Vd [22]: 12.3 L/kg | Drug uptake(free) [9]: 0.28 µM | MIC (Escherichia coli [23]): 0.008 µg/mL (≈ 0.0166 µM) | MIC (Citrobacter freundii): 0.25 µg/mL (≈ 0.518 µM) | MIC (Acinetobacter baumannii): 0.125 to 4 µg/mL (≈ 0.259 to 8.29 µM) | CL free (Rattus norvegicus): 573 mL/min/kg | MIC (Enterococcus faecalis): 0.25 µg/mL (≈ 0.518 µM) | MIC (Escherichia coli [24]): 0.031 µg/mL (≈ 0.0642 µM) | fAUC/dose (Mus musculus [25]): 35.4 µg·h/mL
